This is an account of results in ChEMBL document CHEMBL4382295, “Enhanced Tumor Selectivity of 5-Fluorouracil Using a Reactive Oxygen Species-Activated Prodrug Approach” (ACS Med Chem Lett, 2019).

Series [1] concerns MCF7. The series is described as follows: Induction of apoptosis in human MCF7 cells assessed as increase in cleaved PARP1 level up to 100 uM after 48 hrs by Western blot analysis. Format: functional, cell-based. The procedure, abridged:
(§1)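 MCF7 cells treated 48 h at the indicated concentrations, with vehicle-treated cells as control. Lysates immunoblotted for PARP1 and caspase 3 and their cleaved forms (CL-PARP1, CL-caspase 3).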

The test system of series [2] is MDA-MB-435. The series is described as follows: Antiproliferative activity against human MDA-MB-435 cells assessed as growth inhibition at 50 uM after 48 hrs by sulforhodamine B assay relative to control. In kind it is functional. To be noted: MDA-MB-435, 48 h, read-out: GI. The procedure, abridged:
(§2)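 NCI cell-line screen (protocol per DTP/NCI). Cells exposed to a single concentration of 50 μM for 48 h, then percent growth inhibition determined.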
In general terms: Sulforhodamine B stains cellular protein and so reports cell mass.

Series [3] relates to MDA-MB-468. The series is described as follows: Antiproliferative activity against human MDA-MB-468 cells assessed as growth inhibition at 50 uM after 48 hrs by sulforhodamine B assay relative to control. In kind it is functional. To be noted: MDA-MB-468, 48 h, read-out: GI. The method in brief:
as §2

Series [4] deals with MCF7. The series is described as follows: Induction of DNA damage in human MCF7 cells assessed as increase in gammaH2AX level after 48 hrs by DAPI staining based immunofluorescence assay. Format: functional, cell-based. The method in brief: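 MCF7 cells treated 48 h at the indicated concentrations. γH2AX formation, a marker of DNA double-strand breaks, visualized by immunofluorescence.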

The test system of series [5] is MCF7. The series is described as follows: Antiproliferative activity against human MCF7 cells assessed as reduction in cell viability at 1 to 100 uM after 48 to 72 hrs by CCK8 assay. Format: functional, cell-based. The procedure, abridged: (§3)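 Breast cancer MCF7 cells and normal MEC1 cells treated at a range of concentrations, concentrations up to 100 μM. Cell viability then measured. Mean ± SD, n = 4.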
(Tetrazolium assays rely on reduction of a dye to a coloured formazan, in cell work by metabolically active cells.)

The test system of series [6] is OVCAR-3. The series is described as follows: Antiproliferative activity against human OVCAR3 cells assessed as growth inhibition at 50 uM after 48 hrs by sulforhodamine B assay relative to control. Format: functional. To be noted: OVCAR-3, 48 h, read-out: GI. The method in brief: as §2
Series [7] deals with MCF7. The series is described as follows: Antiproliferative activity against human MCF7 cells assessed as reduction in cell viability at 50 to 100 uM after 48 hrs in presence of ROS scavenger NAC by MTT assay.
The nature of series [8]: Acute toxicity in C57BL/6J mouse assessed as death at 100 mg/kg, ip administered every other day for 15 days measured during compound dosing. In kind it is organism-based. To be noted: in vivo, 360 h. The method in brief: (§4)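 Wild-type male C57BL/6 mice, randomized into three groups of seven (21 total): vehicle (5% DMSO and 15% polyethylene glycol in saline) or 100 mg/kg test article. Dosed ip every other day for 15 days. Survival, body weight, eating, drinking and activity were recorded throughout treatment.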

Series [9] has as its system MCF7. The series is described as follows: Induction of apoptosis in human MCF7 cells assessed as increase in cleaved caspase-3 level up to 100 uM after 48 hrs by Western blot analysis. Format: functional, cell-based. The method in brief:
as §1

A short description of series [10]: Acute toxicity in C57BL/6J mouse assessed as abnormality in drinking at 100 mg/kg, ip administered every other day for 15 days measured during compound dosing. Format: organism-based. To be noted: in vivo, 360 h. The procedure, abridged:
as §4

Series [11] in a line: Acute toxicity in C57BL/6J mouse assessed as decrease in body weight at 100 mg/kg, ip administered every other day for 15 days measured during compound dosing. Format: organism-based. To be noted: in vivo, 360 h. The procedure, abridged:
as §4

Series [12] deals with MCF7. The series is described as follows: Antiproliferative activity against human MCF7 cells assessed as growth inhibition at 50 uM after 48 hrs by sulforhodamine B assay relative to control. In kind it is functional. To be noted: MCF7, 48 h, read-out: GI. The procedure, abridged: as §2
Series [13] deals with NCI-H522. The series is described as follows: Antiproliferative activity against human NCI-H522 cells assessed as growth inhibition at 50 uM after 48 hrs by sulforhodamine B assay relative to control. In kind it is functional. To be noted: NCI-H522, 48 h, read-out: GI. The method in brief:
as §2

Series [14] can be described thus: Acute toxicity in C57BL/6J mouse assessed as effect on normal activity at 100 mg/kg, ip administered every other day for 15 days measured during compound dosing. In kind it is organism-based. To be noted: in vivo, 360 h. The procedure, abridged: as §4
A short description of series [15]: Cytotoxicity against human MEC1 cells assessed as cell viability at 1 to 100 uM after 48 to 72 hrs by CCK8 assay relative to control. In kind it is cell-based. To be noted: read-out: Activity. The method in brief:
as §3

The nature of series [16]: Acute toxicity in C57BL/6J mouse assessed as abnormality in eating at 100 mg/kg, ip administered every other day for 15 days measured during compound dosing. Format: organism-based. To be noted: in vivo, 360 h. The method in brief: as §4
A short description of series [17]: Acute toxicity in C57BL/6J mouse assessed as death at 100 mg/kg, ip administered every other day for 12 days. Format: organism-based. To be noted: in vivo, 288 h.
Series [18] is described as follows: Acute toxicity in C57BL/6J mouse assessed as decrease in body weight at 100 mg/kg, ip administered every other day for 12 days. To be noted: in vivo, 288 h. In kind it is organism-based.

Structures are written as SMILES. The source made the active and inactive calls. The rule behind the calls is not given here.

`CC1(C)OB(c2ccc(Cn3cc(F)c(=O)[nH]c3=O)cc2)OC1(C)C`: the outcome in [1], in series [4], in [5] and in series [9] was Active. Also, the inhibition of growth at 50 µM in series [2] is 96%; in series [3], 87%; in [6], 95%; in series [12], 81%; in [13], 90%. Moreover, the result in [7] was inactive. Further, the Activity entry in series [8], in [10], in series [11], in series [14] and in series [16] was “Non-Toxic” each time. Also, the viability at up to 100 µM in [15] is more than 95%.
Take `O=c1[nH]cc(F)c(=O)[nH]1` [FLUOROURACIL]: the outcome in series [1], in series [4], in series [5] and in series [9] was Active. Besides, the Activity entry in series [17] and in [18] was “Toxic” each time.
In the case of `O=c1[nH]c(=O)n(Cc2ccccc2)cc1F`, the result in series [5] was inactive.
On to `O=c1[nH]c(=O)n(Cc2ccc(B(O)O)cc2)cc1F`, for which the outcome in [1], in series [4], in series [5] and in [9] was Active. The inhibition of growth at 50 µM is 65% in [2]; 22% in [3]; 30% in [6]; 33% in series [12]; 44% in series [13]. For the same molecule, the outcome in series [7] was inactive. Further, the viability at up to 100 µM in [15] was more than 95%.
